{
  "source": "ChEMBL document CHEMBL1811814",
  "about": "“Synthesis and evaluation of indole, pyrazole, chromone and pyrimidine based conjugates for tumor growth inhibitory activities--development of highly efficacious cytotoxic agents” (Eur J Med Chem, 2010)",
  "type_in_all_cases": "functional",
  "key": {"MDA-MB-435": {"tested_on": "MDA-MB-435", "test": "Growth inhibition of human MDA-MB-435 cells assessed tumor cell growth at 10^-5 M", "design": "scale not given: the % may be the effect or the level left", "method_in_brief": "(§1)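 NCI 60-human-tumor-cell-line panel screen. Each compound was tested at a single concentration of 10^-5 M, and percent growth of tumor cells was recorded for each cell line. Growth inhibition was expressed from these percent-growth values.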"}, "[1]": {"test": "Growth inhibition of human RPMI8266 cells"}, "ACHN": {"tested_on": "ACHN", "test": "Growth inhibition of human ACHN cells assessed tumor cell growth at 10^-5 M", "design": "scale not given: the % may be the effect or the level left", "method_in_brief": "as §1"}, "SK-MEL-5": {"tested_on": "SK-MEL-5", "test": "Growth inhibition of human SK-MEL-5 cells assessed tumor cell growth at 10^-5 M", "design": "scale not given: the % may be the effect or the level left", "method_in_brief": "as §1"}, "NCI-H460": {"tested_on": "NCI-H460", "test": "Growth inhibition of human NCI-H460 cells"}, "NCI-H23": {"tested_on": "NCI-H23", "test": "Growth inhibition of human NCI-H23 cells"}, "U-251 [2]": {"tested_on": "U-251", "test": "Growth inhibition of human U251 cells assessed tumor cell growth at 10^-5 M", "design": "scale not given: the % may be the effect or the level left", "method_in_brief": "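Single-dose screen at 10^-5 M across the 60 human tumor cell line panel, run to NCI standards. The value is the percent growth of each cell line in the presence of compound. Compounds active at this dose moved on to five-concentration testing (10^-4 to 10^-8 M).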"}, "M14 [3]": {"tested_on": "M14", "test": "Growth inhibition of human M14 cells"}, "SN12C": {"tested_on": "SN12C", "test": "Growth inhibition of human SN12C cells assessed tumor cell growth at 10^-5 M", "design": "scale not given: the % may be the effect or the level left", "method_in_brief": "as §1"}, "SK-MEL-2": {"tested_on": "SK-MEL-2", "test": "Growth inhibition of human SK-MEL-2 cells assessed tumor cell growth at 10^-5 M", "design": "scale not given: the % may be the effect or the level left", "method_in_brief": "as §1"}, "MCF7": {"tested_on": "MCF7", "test": "Growth inhibition of human MCF7 cells assessed tumor cell growth at 10^-5 M", "design": "scale not given: the % may be the effect or the level left", "method_in_brief": "as §1"}, "NCI-H522": {"tested_on": "NCI-H522", "test": "Growth inhibition of human NCI-H522 cells assessed tumor cell growth at 10^-5 M", "design": "scale not given: the % may be the effect or the level left", "method_in_brief": "as §1"}, "HCC 2998": {"tested_on": "HCC 2998", "test": "Growth inhibition of human HCC2998 cells assessed tumor cell growth at 10^-5 M", "design": "scale not given: the % may be the effect or the level left", "method_in_brief": "as §1"}, "EKVX": {"tested_on": "EKVX", "test": "Growth inhibition of human EKVX cells"}, "BT-549": {"tested_on": "BT-549", "test": "Growth inhibition of human BT549 cells"}, "HCT-116": {"tested_on": "HCT-116", "test": "Growth inhibition of human HCT116 cells assessed tumor cell growth at 10^-5 M", "design": "scale not given: the % may be the effect or the level left", "method_in_brief": "as §1"}, "PC-3": {"tested_on": "PC-3", "test": "Growth inhibition of human PC3 cells"}, "OVCAR-3": {"tested_on": "OVCAR-3", "test": "Growth inhibition of human OVCAR3 cells assessed tumor cell growth at 10^-5 M", "design": "scale not given: the % may be the effect or the level left", "method_in_brief": "as §1"}, "OVCAR-8": {"tested_on": "OVCAR-8", "test": "Growth inhibition of human OVCAR8 cells"}, "DU-145": {"tested_on": "DU-145", "test": "Growth inhibition of human DU145 cells assessed tumor cell growth at 10^-5 M", "design": "scale not given: the % may be the effect or the level left", "method_in_brief": "as §1"}, "IGROV-1": {"tested_on": "IGROV-1", "test": "Growth inhibition of human IGROV1 cells", "method_in_brief": "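Follow-up panel testing at five concentrations (10^-4, 10^-5, 10^-6, 10^-7 and 10^-8 M) across the 60 human tumor cell lines. GI50 was obtained for each line from the concentration-response data, with the panel average GI50 also reported.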"}, "[4]": {"test": "Growth inhibition of human Hs 578T cells"}, "NCI-H322M": {"tested_on": "NCI-H322M", "test": "Growth inhibition of human NCI-H322M cells assessed tumor cell growth at 10^-5 M", "design": "scale not given: the % may be the effect or the level left", "method_in_brief": "as §1"}, "786-0": {"tested_on": "786-0", "test": "Growth inhibition of human 786-0 cells assessed tumor cell growth at 10^-5 M", "design": "scale not given: the % may be the effect or the level left", "method_in_brief": "as §1"}, "A498": {"tested_on": "A498", "test": "Growth inhibition of human A498 cells assessed tumor cell growth at 10^-5 M", "design": "scale not given: the % may be the effect or the level left", "method_in_brief": "as §1"}, "SF-539": {"tested_on": "SF-539", "test": "Growth inhibition of human SF539 cells"}, "U-251 [5]": {"tested_on": "U-251", "test": "Growth inhibition of human U251 cells"}, "RXF 393": {"tested_on": "RXF 393", "test": "Growth inhibition of human RXF393 cells assessed tumor cell growth at 10^-5 M", "design": "scale not given: the % may be the effect or the level left", "method_in_brief": "as §1"}, "M14 [6]": {"tested_on": "M14", "test": "Growth inhibition of human M14 cells assessed tumor cell growth at 10^-5 M", "design": "scale not given: the % may be the effect or the level left", "method_in_brief": "as §1"}, "[7]": {"details": "read-out: LC50 (the source's name)"}},
  "data": [
    {"smiles": "CC1=NN(c2cccc(Cl)c2)C(=O)/C1=C\\C=C\\c1ccccc1", "values": [
      {"measurement": "Activity", "setting": "MDA-MB-435", "value": 13.63, "unit": "%"},
      {"measurement": "GI50", "setting": "[1]", "value": 2.8, "unit": "µM"},
      {"measurement": "CC50", "setting": "[1]; [7]", "value": "> 100", "unit": "µM"},
      {"measurement": "Activity", "setting": "ACHN", "value": -51.29, "unit": "%"},
      {"measurement": "Activity", "setting": "SK-MEL-5", "value": 5.05, "unit": "%"},
      {"measurement": "GI50", "setting": "NCI-H460", "value": 1.6, "unit": "µM"},
      {"measurement": "CC50", "setting": "NCI-H460; [7]", "value": 6.4, "unit": "µM"},
      {"measurement": "GI50", "setting": "NCI-H23", "value": 2.3, "unit": "µM"},
      {"measurement": "LC50 (concentration killing 50% of cells)", "setting": "NCI-H23", "value": "> 100", "unit": "µM"},
      {"measurement": "Activity", "setting": "U-251 [2]", "value": -57.37, "unit": "%"},
      {"measurement": "GI50", "setting": "M14 [3]", "value": 1.6, "unit": "µM"},
      {"measurement": "CC50", "setting": "M14 [3]; [7]", "value": 7.5, "unit": "µM"},
      {"measurement": "Activity", "setting": "SN12C", "value": 0.41, "unit": "%"},
      {"measurement": "Activity", "setting": "SK-MEL-2", "value": 74.62, "unit": "%"},
      {"measurement": "Activity", "setting": "MCF7", "value": 5.42, "unit": "%"},
      {"measurement": "Activity", "setting": "NCI-H522", "value": 34.37, "unit": "%"},
      {"measurement": "Activity", "setting": "HCC 2998", "value": 30.87, "unit": "%"},
      {"measurement": "GI50", "setting": "EKVX", "value": 3, "unit": "µM"},
      {"measurement": "CC50", "setting": "EKVX; [7]", "value": "> 100", "unit": "µM"},
      {"measurement": "GI50", "setting": "BT-549", "value": 1.6, "unit": "µM"},
      {"measurement": "CC50", "setting": "BT-549; [7]", "value": 6.1, "unit": "µM"},
      {"measurement": "Activity", "setting": "HCT-116", "value": -89.22, "unit": "%"},
      {"measurement": "GI50", "setting": "PC-3", "value": 2.9, "unit": "µM"},
      {"measurement": "CC50", "setting": "PC-3; [7]", "value": "> 100", "unit": "µM"},
      {"measurement": "Activity", "setting": "OVCAR-3", "value": 103.59, "unit": "%"},
      {"measurement": "GI50", "setting": "OVCAR-8", "value": 2.6, "unit": "µM"},
      {"measurement": "CC50", "setting": "OVCAR-8; [7]", "value": "> 100", "unit": "µM"},
      {"measurement": "Activity", "setting": "DU-145", "value": 112.48, "unit": "%"},
      {"measurement": "GI50", "setting": "IGROV-1", "value": 1.6, "unit": "µM"},
      {"measurement": "CC50", "setting": "IGROV-1; [7]", "value": 16.5, "unit": "µM"},
      {"measurement": "GI50", "setting": "[4]", "value": 1.6, "unit": "µM"},
      {"measurement": "CC50", "setting": "[4]; [7]", "value": "> 100", "unit": "µM"},
      {"measurement": "Activity", "setting": "NCI-H322M", "value": 111.8, "unit": "%"},
      {"measurement": "Activity", "setting": "786-0", "value": 35.48, "unit": "%"},
      {"measurement": "Activity", "setting": "A498", "value": 109.76, "unit": "%"},
      {"measurement": "GI50", "setting": "SF-539", "value": 2.5, "unit": "µM"},
      {"measurement": "CC50", "setting": "SF-539; [7]", "value": "> 100", "unit": "µM"},
      {"measurement": "GI50", "setting": "U-251 [5]", "value": 1.7, "unit": "µM"},
      {"measurement": "CC50", "setting": "U-251 [5]; [7]", "value": 23.9, "unit": "µM"},
      {"measurement": "Activity", "setting": "RXF 393", "value": -87.73, "unit": "%"},
      {"measurement": "Activity", "setting": "M14 [6]", "value": 14.42, "unit": "%"}
    ]}
  ]
}
